High-throughput results from PubChem.
Rows were chosen to be rich in hits. Some 3.9% of all compounds tested hit in one or more screens of this group.
UPR XBP1 act: adaptive UPR (XBP1) activation | activation, % at 20 µM | actives 0.33% (n = 330,000) | CHO-XBP1 luciferase reporter, IRE1-XBP1 UPR activation, luminescence; percent of tunicamycin response, DMSO as zero | AID 463104;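 active = versus positive control, 20 µM dose yields 30% or more activation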;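 also: 100% = tunicamycin at 10 µg/mL and 0% = DMSO only wells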
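Material: IRE1-XBP1 luciferase reporter CHO line / Quantity: one thousand reporter cells per well / Buffer or medium: F12 with 10% serum / Compound: 20 µM single concentration, DMSO 1% / Times: 6 h treatment, 37 °C / Detection: Steady-Glo luciferase glow luminescence, 10 min after reagent addition / Benchmarks: tunicamycin high, DMSO low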
TIM10 inh: TIM10 yeast growth inhibition; AID 463195; actives 1.4% (n = 330,000); S. cerevisiae TIM10 strain growth, BacTiter-Glo luminescence, 24 h; inhibition, % at 10 µM;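 active = inhibition of 40% or more at the single tested concentration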;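 also: wild-type TIM10 isogenic control strain grown at permissive 25 °C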
tim23-1 inh: growth inhibitors of tim23-1 mutant yeast | S. cerevisiae tim23-1 growth, BacTiter-Glo luminescence, 24 h | inhibition, % at 20 µM | actives 1.3% (n = 330,000) | AID 463212;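 active = growth inhibition of the mutant yeast at or above 50%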;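 also: temperature-sensitive mutant grown at 25 °C; plate controls were DMSO-treated mutant yeast for no effect and medium wells lacking yeast for full effect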
tim10-1 inh: tim10-1 yeast growth inhibition | actives 2.2% (n = 330,000) | inhibition, % at 20 µM | S. cerevisiae tim10-1 ts strain growth, BacTiter-Glo, 24 h | AID 463190;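 active = inhibition of at least 40%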;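 also: mutant grown at 25 °C; 0% = DMSO wells with yeast and 100% = wells holding no yeast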
UPR CHOP act: apoptotic UPR (CHOP) activation; CHO-CHOP luciferase reporter, luminescence; percent of tunicamycin response over DMSO baseline; activation, % at 10 µM; actives 0.34% (n = 330,000);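 active = at 10 µM dose, activation of 40% or more, normalized to positive control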;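 also: 100% = tunicamycin at 10 µg/mL and 0% = DMSO alone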
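Dosing – one dose, 10 µM in 0.5% DMSO · System – CHO-CHOP cells, stable luciferase reporter of PERK-eIF2a-CHOP signalling · Input – 500 cells/well · Control set – tunicamycin 10 µg/mL final as positive, DMSO-only wells as negative · Timing – 6 h compound treatment, 37 °C · Measure – % activation vs tunicamycin · Technique – luminescence read with Steady-Glo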
CHOP UPR conf: apoptotic UPR (CHOP) activation, confirmed; shares compounds with UPR CHOP act; CHO-CHOP cells, CHOP-luciferase reporter luminescence; percent of tunicamycin response, DMSO as zero; activation, % at 10 µM; actives 64% (n = 1,000); AID 463112; in the data active = activation above about 33%;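 also: 0% = DMSO wells and 100% = tunicamycin 10 µg/mL wells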
UPR XBP1 confirm: adaptive UPR (XBP1) activation, confirmed. shares compounds with UPR XBP1 act. CHO-XBP1 IRE1-XBP1 luciferase reporter, luminescence. activation, % at 20 µM. actives 63% (n = 1,000). AID 485299;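 active = reporter signal at least 30% of the positive control's activation in two or more of four replicate wells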;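 also: plate controls were DMSO negative control for no effect and tunicamycin 10 µg/mL positive control for full effect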
Numbers without * were called inactive; . = not tested or not shown.

SMILES	UPR XBP1 act	TIM10 inh	tim23-1 inh	tim10-1 inh	UPR CHOP act	CHOP UPR conf	UPR XBP1 confirm
CC[C@]1(C(=O)OC)[C@H]2C(=O)N(C)C(=O)[C@H]2[C@H]2CN=C(SCc3ccc(C)cc3)N21	1	-5	35	19	1	.	.
COc1ccc(NC(=O)COC(=O)c2ccc(-n3cnnn3)cc2)c([N+](=O)[O-])c1	1	6	8	2	-2	.	.
COc1ccc(N=c2oc3ccc(OC)cc3cc2-c2nc3ccccc3[nH]2)cc1	84*	9	-8	9	135*	147*	133*
Cc1nc2ccccn2c1C(=O)N/N=C/c1ccccc1	-1	-10	11	12	0	.	.
O=C(NCc1ccccc1Br)c1cccc2c1C(=O)c1ccc(-c3ccc(OC(F)(F)F)cc3)cc1S2(=O)=O	115*	-16	-10	-1	98*	88*	86*
Cc1cccnc1Nc1nc(-c2ccc(O)c(O)c2)cs1	30*	13	49	-60	155*	114*	43*
Nc1cccc(-c2nc3cc(S(=O)(=O)c4ccc5oc(-c6cccc(N)c6)nc5c4)ccc3o2)c1	50*	-35	-28	2	57*	78*	92*
O=C(COC(=O)c1ccc(Cl)nc1)Nc1ccc2c(c1)OCO2	-1	-36	-1	-14	1	.	.
S=C(NCCc1ccc(Cl)cc1)NC1CCCCC1	-4	22	34	32	6	.	.
OCCCn1c(C2CCCN2c2nc(-c3ccc(Cl)cc3)cs2)nc2cc(Cl)c(N3CCCCC3)cc21 (configuration not stated)	122*	2	3	17	88*	24	198*
CSc1cc(-c2ccc(Cl)cc2)n(Cc2ccccc2)c(=O)c1C#N	32*	-36	-19	-15	44*	20	25
COC(=O)c1c(NC(=O)CC2Nc3ccccc3NC2=O)sc(C)c1C (configuration not stated)	47*	-12	11	-5	160*	40*	31*
CCOc1cc(/C=C2/C(=N)N3C=CSC3=NC2=O)ccc1OCCCOc1ccccc1C	265*	-3	1	-7	78*	36*	134*
COc1ccc2nc(/C(C#N)=C\c3ccc(Oc4ccc([N+](=O)[O-])cn4)cc3)[nH]c2c1	182*	10	-1	-17	98*	24	37*
CCSc1n[nH]c2nc3c(c(=O)n12)C1(CCCC1)Cc1ccccc1-3	-4	34	41	33	-2	.	.
Cc1ccc(-c2nn(-c3ccccc3)cc2/C=C/C(=O)Nc2nccs2)cc1	50*	14	-2	12	45*	13	26
CCc1ccc2nc(N(CCCN(C)C)C(=O)c3ccc(S(=O)(=O)N4CCc5ccccc5C4)cc3)sc2c1	59*	28	16	31	41*	30	59*
O=C(NCCC(=O)N1CCN(S(=O)(=O)c2ccc(Cl)cc2)CC1)Nc1ccccc1	-1	-10	-12	-14	0	.	.
COc1cc(/C=N/N=C(N)N)ccc1OCc1ccc(Cl)cc1	12	-1	1	-6	0	.	.
CCOC(=O)c1c(NC(C)=O)sc2c1CCC(C=O)=C2Sc1ccccc1	64*	5	44	39	294*	632*	12
COc1ccccc1-c1cc(-c2cc(Cl)ccc2O)n[nH]1	-2	11	17	20	5	.	.
COc1ccccc1C(=O)NC(=S)NNC(=O)c1sc2ccccc2c1Cl	38*	2	-37	-6	48*	51*	53*
COc1ccc(CNC(=O)Cn2c(=O)n(CC(=O)N3CCCCC3)c(=O)c3sccc32)cc1	-5	-6	-7	-6	0	.	.
Brc1ccc(-c2ccc(/C=N/Nc3nncc(-c4ccccc4)n3)o2)cc1	91*	-12	-3	12	59*	62*	128*
CCOC(=O)N1CCN(S(=O)(=O)c2ccc(C(=O)Nc3nc4c(s3)CC(C)CC4)cc2)CC1 (configuration not stated)	62*	-8	-15	-14	64*	96*	116*
SMILES	UPR XBP1 act	TIM10 inh	tim23-1 inh	tim10-1 inh	UPR CHOP act	CHOP UPR conf	UPR XBP1 confirm
CCCCn1c(N)c(N(CC(C)C)C(=O)CC2CCCC2)c(=O)[nH]c1=O	-2	-1	-2	2	-1	.	.
Cc1nc2ccc(S(=O)(=O)N3CCCCC3)cc2s1	-2	10	6	-11	3	.	.
Cc1ccc(NC(=O)c2ccc(N/N=C/c3cccc(O)c3)c([N+](=O)[O-])c2)cc1	51*	-7	2	-8	63*	52*	39*
CC1CC1C(=O)OCC(=O)Nc1ccc(Cl)cn1 (configuration not stated)	-1	4	9	0	4	.	.
Cc1ccc2c(c1)C(c1ccc([N+](=O)[O-])cc1)=NNC(c1ccc(Br)cc1)=N2	84*	3	17	6	75*	25	74*
CS(=O)(=O)ON=C1CCN(S(=O)(=O)c2ccccc2)CC1	1	4	-9	0	-1	.	.
COc1ccc(NC(=O)CSCC(=O)Nc2nnc(C)s2)cc1	0	0	13	0	0	.	.
Cc1cnc(NC(=O)c2cc(S(=O)(=O)N(C)C)ccc2N2CCCC2)s1	98*	1	5	14	96*	105*	87*
N=c1c(-c2nc3ccccc3[nH]2)cc(C(=O)c2ccco2)nn1-c1ccccc1	33*	3	-3	27	153*	148*	28
CCn1c(/C=C/c2c[nH]c3ccccc23)nc2ccccc2c1=O	15	-21	4	-22	7	.	.
Cc1ccccc1NC(=O)c1ccc(N/N=C/c2ccccc2O)c([N+](=O)[O-])c1	45*	2	15	5	48*	71*	71*
O=C(c1ccc(Cl)nc1)c1cccs1	-3	-9	-11	-13	2	.	.
CS(=O)(=O)Oc1ccc2c(c1)O/C(=C\C=C\c1ccccc1)C2=O	47*	3	27	11	154*	34*	2
